Results reported in paper PMC6583897 (International journal of pharmaceutics, 2018).
One block for each compound: values may come before it.

Experiments:
CYP3A4 = settings: ref Yao et al., 2006; cited from earlier work
HIV-1NL-43 = assay: Antiviral activity in vitro, TZM-bl luciferase reporter assay; type: cell-based; settings: for IC50: Human immunodeficiency virus 1, TZM-bl, 48 h; for times more potent than free parent drug (IC50 ratio): TZM-bl cells, vs free FTC or free EVG
[1] = Pharmacokinetic evaluation after intramuscular injection, plasma LC/MS; type: in vivo, CD-1 mice; settings: female, CD-1, mouse, im, 1000 mg/kg
[2] = Hydrolytic release curves, pH 7.4 PBS, 37 °C; type: physicochemical; settings: 1 mg/mL, UV-vis
Outline: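 Test conjugates at 1 mg/mL were hydrolysed in 0.1 M phosphate-buffered saline, pH 7.4, with continuous stirring at 37 °C, in triplicate. Samples were taken at 1, 3, 7, 10, 14, 17, 21, 24, 28, 31, 35 and 42 days. Released parent drug was measured by UV absorbance at 300 nm or 320 nm, depending on the drug. Data are mean ± standard deviation (n = 3).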

[3] = ref Ho et al., 2018; cited from earlier work
HIV = settings: ref Agarwal et al., 2013; cited from earlier work

SMILES: CC/C=C\C/C=C\C/C=C\C/C=C\C/C=C\C/C=C\CCC(=O)O [DHA (Docosahexaenoic acid), Docosahexaenoic acid]
- inhibitory potency against CYP3A4 among available PUFA options (CYP3A4): greater inhibitory potency

- IC50 (HIV-1NL-43): 30.9 µM
- AUC(0-t) [1]: 48300 ng·h/mL
- Cmax [1]: 1750 ng/mL
- half-life [1]: 9.75 h
- k el [1]: 1.97e-05 s⁻¹
SMILES: COc1cc2c(cc1Cc1cccc(Cl)c1F)c(=O)c(C(=O)O)cn2[C@H](CO)C(C)C [EVG (Elvitegravir), Elvitegravir]

- period of sustained drug release [2]: 30 days
- IC50 (HIV-1NL-43): 0.14 µM
- times more potent than free parent drug (IC50 ratio) (HIV-1NL-43): ~ 220 times
SMILES: CC/C=C/C/C=C/C/C=C/C/C=C/C/C=C/C/C=C\CCC(=O)OCC(C(C)C)n1cc(C(=O)O)c(=O)c2cc(Cc3cccc(Cl)c3F)c(OC)cc21 (stereo not shown) [EVG-DHA, 6-(3-chloro-2-fluorobenzyl)-1-(1-(((4Z,7E,10E,13E,16E,19E)-docosa-4,7,10,13,16,19-hexaenoyl)oxy)-3-methylbutan-2-yl)-7-methoxy-4-oxo-1,4-dihydroquinoline-3-carboxylic acid]

SMILES: Nc1nc(=O)n([C@@H]2CS[C@H](CO)O2)cc1F [FTC (Emtricitabine), Emtricitabine]
- IC50 (HIV-1NL-43): 17.2 µM
- AUC(0-t) [1]: 127000 ng·h/mL
- Cmax [1]: 41000 ng/mL
- half-life [1]: 54.7 h
- k el [1]: 3.61e-06 s⁻¹

- period of sustained drug release [2]: 21 days
- IC50 (HIV-1NL-43): 1.39 µM
- times more potent than free parent drug (IC50 ratio) (HIV-1NL-43): ~ 12 times
SMILES: CC/C=C/C/C=C/C/C=C/C/C=C/C/C=C/C/C=C/CCC(=O)OC[C@@H]1O[C@H](n2cc(F)c(N)nc2=O)CS1 [FTC-DHA, ((2R,5S)-5-(4-amino-5-fluoro-2-oxopyrimidin-1(2H)-yl)-1,3-oxathiolan-2-yl)methyl (4E,7E,10E,13E,16E,19E)-docosa-4,7,10,13,16,19-hexaenoate]

SMILES: C=C1[C@H](CO)[C@@H](O)C[C@@H]1n1cnc2c(=O)[nH]c(N)nc21 [entecavir]
- active antiretroviral released within the first hour [3]: 15–41%

SMILES: CCCCCCCCCCCCCC(=O)OC[C@@H]1O[C@H](n2cc(F)c(N)nc2=O)CS1 [myristoylated FTC conjugate]
- higher anti-HIV activity compared to FTC alone (HIV): 24 times
